The source of these data is paper PMC11656380 (ACS Omega, 2024).

Data set [1] has as its system interactions between NICD and CSL. As to conditions: human cell lysates; cited from earlier work.
Data set [2] deals with CCRF-CEM cells. The data set can be described thus: WST-8 cell viability assay. The format is cell-based, human. To be noted: CCRF-CEM (Figure 7B). Put shortly: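 Cells at 5×10^4 cells/100 μL in complete medium (RPMI-1640, 10% fetal calf serum, 10 U/mL penicillin G, 10 μg/mL streptomycin) were exposed to various concentrations of test peptide in a 5% CO2 incubator for 24 h. WST-8 was added, and absorbance at 450 nm was read 1–2 h later. Viability was relative to an HBSS-added control (100%). Data are means ± SD.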

The test system of data set [3] is caspase-3 in CCRF-CEM cells. The data set can be described thus: Western blot of caspase-3 cleavage. The format is cell-based, human. As to conditions: 100 μM Tat-Ram13 or 30 μM etoposide. Put shortly: (§1)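 CCRF-CEM cells (1×10^6) were treated with 100 μM test peptide, or with etoposide, for the indicated time. Cells were washed in ice-cold PBS and lysed in RIPA buffer with protease inhibitors. Lysate (25 μg) was run on SDS-PAGE and blotted to PVDF, then blocked in 5% skim milk/PBS-0.1% Tween 20 for 30 min. Primary antibodies (1:1000; β-actin 1:10,000) were applied overnight at 4 °C, then HRP secondary for 1 h at 4 °C, with chemiluminescent detection.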
(In general: A western blot detects proteins with antibodies after separation by electrophoresis.)

The subject of data set [4] is PARP-1 in CCRF-CEM cells. The data set can be described thus: Western blot of PARP-1 cleavage. The format is cell-based, human. To be noted: 100 μM Tat-Ram13 or 30 μM etoposide. In short, it runs like this:
as §1

Data set [5] concerns CCRF-CEM cells. The data set can be described thus: Cell morphology, phase-contrast and DNA. The format is cell-based, human. To be noted: 100 μM Tat-Ram13 or 30 μM etoposide, 24 h. In short, it runs like this: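 Cells were seeded at 5×10^5 per well in glass-bottom dishes and incubated with or without test compound. They were then stained with Hoechst 33342 for 10 min and imaged by fluorescence or confocal microscopy.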

Data set [6] deals with CCRF-CEM cells. The data set can be described thus: Time course of cell death, trypan blue exclusion assay. The format is cell-based, human. To be noted: up to 24 h. Put shortly: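 CCRF-CEM cells in complete RPMI-1640 (10% fetal calf serum, 5% CO2) were exposed to test peptide, control peptide or etoposide at the indicated concentrations, sampled over up to 24 h, and scored for viable cells by trypan blue exclusion.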

Data set [7] concerns CCRF-CEM cells. Put plainly: HMGB1 release, Western blot. The format is cell-based, human. To be noted: Western blot of supernatant and pellet, etoposide 24 h.
Data set [8] has as its system HPB-ALL cells. Put plainly: Proliferation, total cell count over 3 days. In kind it is cell-based, human. To be noted: 15 μM DAPT, 100 μM Tat-Ram13 or 100 μM Tat-mRam13.

Entries after “also recorded” stand apart in the source; their conditions may differ.

On to RRQHGQLWFPEGF [Ram13], for which the “disruption of NICD-CSL interaction” value in data set [1] was “effectively disrupted interactions between NICD and CSL”. Further, in data set [2], the “cytotoxicity, role of the cell-penetrating part” value was “inactive; also recorded: lost its cytotoxicity”.
Consider `COc1cc([C@@H]2c3cc4c(cc3[C@@H](O[C@@H]3O[C@@H]5CO[C@@H](C)O[C@H]5[C@H](O)[C@H]3O)[C@H]3COC(=O)[C@H]23)OCO4)cc(OC)c1O` [etoposide], for which the caspase-3 cleavage entry in data set [3] is recorded as “did produce the cleaved fragment”. Further, the “cleavage of PARP-1 fragments (89 kDa)” value in data set [4] is “as etoposide did”. Moreover, the cell morphology result in data set [5] was “membrane blebbing and DNA fragmentation”. The “time course of cell death” value in data set [6] is given as “occurred more slowly”. The “HMGB1 release into the culture supernatant” value in data set [7] is on record as “released very little HMGB1”.
Consider `C[C@H](NC(=O)Cc1cc(F)cc(F)c1)C(=O)N[C@H](C(=O)OC(C)(C)C)c1ccccc1` [DAPT], for which, in data set [8], the “cell proliferation (total cell count)” value is on record as “significant reduction in proliferation”.
